Measured values as given in ChEMBL document CHEMBL1828589, “Isoeugenol-based novel potent antioxidants: synthesis and reactivity” (Eur J Med Chem, 2011).

Legend:
Format in all cases: functional
[1] = Antioxidant activity assessed as inhibition of linoleic acid lipid peroxidation at 100 ug/ml measured after 6 hrs by ferric thiocynate method
Method in brief: (§1)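 Mitsuda ferric thiocyanate method. Linoleic acid/Tween 20 emulsion in 0.2 M phosphate pH 7.0, mixed with ethanolic compound and buffer. Incubated at 37 °C in the dark and sampled every 6 h. Aliquot taken into 75% ethanol, 30% ammonium thiocyanate and 0.02 M FeCl2 in 3.5% HCl; A500 read after 3 min. Inhibition % = (Ac−As)/Ac×100 against a no-compound control. Triplicates.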

[2] = Antioxidant activity assessed as inhibition of linoleic acid lipid peroxidation at 100 ug/ml measured after 12 hrs by ferric thiocynate method; method in brief: as §1
[3] = Antioxidant activity assessed as inhibition of linoleic acid lipid peroxidation at 100 ug/ml measured after 18 hrs by ferric thiocynate method; method in brief: as §1
[4] = Antioxidant activity assessed as inhibition of linoleic acid lipid peroxidation at 100 ug/ml measured after 24 hrs by ferric thiocynate method; method in brief: as §1
[5] = Antioxidant activity assessed as inhibition of linoleic acid lipid peroxidation at 100 ug/ml measured after 30 hrs by ferric thiocynate method; method in brief: as §1
[6] = Antioxidant activity assessed as inhibition of linoleic acid lipid peroxidation at 100 ug/ml measured after 36 hrs by ferric thiocynate method; method in brief: as §1
[7] = test system: Radical scavenging activity; assay: Antioxidant activity assessed as residual DPPH radical scavenging activity after 30 mins by spectrophotometric analysis
Method in brief: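 Compound in ethanol at 10–40 µg/mL (3 mL) mixed with 1 mL of 0.1 mM ethanolic DPPH. Shaken, then left 30 min at room temperature, read at 517 nm. IC50 (µM) is the concentration giving a 50% fall in absorbance, from regression; three repeats.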

[8] = Antioxidant activity assessed as residual ABTS+ radical scavenging activity after 30 mins by spectrophotometric analysis
Method in brief: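 ABTS radical cation formed from 2 mM ABTS and 2.45 mM potassium persulfate in water, kept dark at room temperature for 12 h. Ethanolic compound at 10–30 µg/mL added to the radical solution. Remaining radical read at 734 nm and converted to concentration by a calibration curve (0.033–0.33 mM). IC50 (µM) by regression; three repeats.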

[9] = Antioxidant activity assessed as superoxide radical scavenging activity after 40 mins by Zhishen's method
Method in brief: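 Riboflavin (3×10⁻⁵ M), methionine (1×10⁻² M) and NBT (1×10⁻⁴ M) in 0.05 M phosphate pH 7.8. Illuminated 25 °C for 40 min to form formazan; absorbance at 560 nm, with an unilluminated mixture as control. Compounds tested at 10–40 µg/mL. IC50 (µM) by regression; three repeats.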

[10] = Antioxidant activity assessed as ferric to ferrous reduction at 10 ug/ml by FRAP assay
Method in brief: (§2)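 Oyaizu method, adjusted. Diluted compound in ethanol mixed with 0.2 mol/L phosphate buffer pH 6.6 and 1% K3Fe(CN)6, held 50 °C for 20 min. Then 10% trichloroacetic acid added and spun at 10,000g for 10 min. Upper layer mixed with water and 0.1% FeCl3, absorbance read at 700 nm. Mean ± SD of three replicate assays.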

[11] = Antioxidant activity assessed as ferric to ferrous reduction at 20 ug/ml by FRAP assay; method in brief: as §2
[12] = Antioxidant activity assessed as ferric to ferrous reduction at 30 ug/ml by FRAP assay; method in brief: as §2
[13] = Antioxidant activity assessed as ferric to ferrous reduction activity at 40 ug/ml by FRAP assay; method in brief: as §2

Compound | inhibition [1] | inhibition [2] | inhibition [3] | inhibition [4] | inhibition [5] | inhibition [6] | IC50 [7] | IC50 [8] | IC50 [9] | Activity [10] | Activity [11] | Activity [12] | Activity [13]
CCC(c1ccc(O)c(OC)c1)c1ccc(O)cc1O (configuration not stated) | 36% | 75% | 85% | 94% | 97% | 94% | 6.71 µM | 10.1 µM | 15.3 µM | 0.27 | 0.32 | 0.36 | 0.47
Cc1cc(C(C)(C)C)c(O)c(C(C)(C)C)c1 [BUTYLATED HYDROXYTOLUENE] | 47% | 81% | 92% | 97% | 98% | 98% | 11.5 µM | 10.2 µM | 28.4 µM | 0.27 | 0.39 | 0.5 | 0.6
C/C=C\c1ccc(O)c(OC)c1 [ISOEUGENOL] | 28% | 42% | 90% | 96% | 91% | 82% | 40.7 µM | 8.84 µM | 42.3 µM | 0.32 | 0.37 | 0.41 | 0.43
CCC(c1ccc(O)c(OC)c1)c1cccc(O)c1O (configuration not stated) | 34% | 74% | 90% | 94% | 97% | 96% | 5.8 µM | 8.43 µM | 6.17 µM | 0.49 | 0.54 | 0.58 | 0.73
CCC(c1ccc(O)c(OC)c1)c1cccc(C(C)C)c1O (configuration not stated) | 38% | 78% | 88% | 95% | 97% | 96% | 6.3 µM | 7 µM | 10.1 µM | 0.22 | 0.2 | 0.2 | 0.24
CCC(c1ccc(O)c(O)c1)c1ccc(O)c(OC)c1 (configuration not stated) | 37% | 78% | 90% | 96% | 98% | 97% | 5.8 µM | 8.28 µM | 6.61 µM | 0.43 | 0.55 | 0.58 | 0.64
CCOc1cccc(C(CC)c2ccc(O)c(OC)c2)c1O (configuration not stated) | 37% | 77% | 89% | 96% | 97% | 96% | 6.19 µM | 7.19 µM | 13.7 µM | 0.21 | 0.22 | 0.25 | 0.28
Cc1c(C)c2c(c(C)c1O)CCC(C)(C(=O)O)O2 (configuration not stated) [TROLOX] | 35% | 70% | 87% | 89% | 92% | 86% | 5.84 µM | 8 µM | 61.3 µM | 0.23 | 0.38 | 0.56 | 0.72
CCC(c1ccc(O)c(OC)c1)c1ccccc1O (configuration not stated) | 32% | 75% | 90% | 94% | 97% | 96% | 7.83 µM | 8.53 µM | 10.5 µM | 0.26 | 0.27 | 0.3 | 0.34
